Data on ten molecules can be found in ChEMBL document CHEMBL1123850, “Estrogenic affinity labels: synthesis, irreversible receptor binding, and bioactivity of aziridine-substituted hexestrol derivatives” (J Med Chem, 1987).

Calls of active or inactive are those of the source. The rule behind the calls is not given here.

For test [1], the system named is MCF7. Kind of test: Effect on 10e-9 M estradiol stimulation of MCF-7 cell proliferation at 3x10E-7M; potent agonistic. The settings on record: Homo sapiens, filed as agonist. The class given is functional, cell-based.
The target of test [2] is T1, Estrogen receptor (Ovis aries) (UniProt P49885+Q9TU15). The test can be described thus: Time dependent irreversible binding to estrogen receptor by inactivation-exchange assay; Weak. The format is protein assay.
Test [3] deals with MCF7. Kind of test: Effect on 10e-9 M estradiol stimulation of MCF-7 cell proliferation at 3x10E-8M; Agonistic. The class given is functional, cell-based. The settings on record: Homo sapiens, filed as agonist.
Test [4] concerns the target T1, Estrogen receptor (Ovis aries). Kind of test: Time dependent irreversible binding to estrogen receptor by inactivation-exchange assay; Good. The format is protein assay.
The test system of test [5] is MCF7. The test can be described thus: Effect on 10e-9 M estradiol stimulation of MCF-7 cell proliferation at 10e-8 M. The format is functional, cell-based. The following applies: Homo sapiens, filed as agonist.
In test [6] the test system is MCF7. Kind of test: Effect on 10e-9 M estradiol stimulation of MCF-7 cell proliferation at 3x10E-7M; very weak. The settings on record: Homo sapiens. The class given is functional, cell-based. Put shortly:
(§1)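 MCF-7 human breast cancer cells kept 1 week in phenol red-free IMEM with 5% charcoal dextran-treated calf serum, then seeded at ca. 0.5 x 10^5 cells/flask. Next day switched to phenol red- and insulin-free medium holding compound, estradiol (10^-9 M), hydroxytamoxifen or 0.1% ethanol vehicle, renewed every 48 h. Cells counted after 8 days. Agonism is growth relative to estradiol; antagonism is suppression of estradiol-stimulated growth.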

Test [7] concerns MCF7. The test can be described thus: Effect on 10e-9 M estradiol stimulation of MCF-7 cell proliferation at 3E-7M: Weak antagonistic. The settings on record: Homo sapiens, filed as antagonist. The format is functional, cell-based.
Test [8] relates to MCF7. The test can be described thus: Effect on 10e-9 M estradiol stimulation of MCF-7 cell proliferation at 4x10E-8M; Agonistic. The class given is functional, cell-based. The settings on record: Homo sapiens, filed as agonist. Put shortly:
as §1

Test [9] deals with T1, Estrogen receptor (Ovis aries). The test can be described thus: Time dependent irreversible binding to estrogen receptor by inactivation-exchange assay; No. The format is protein assay.
Test [10] has as its system MCF7. The test can be described thus: Effect on 10e-9 M estradiol stimulation of MCF-7 cell proliferation at 4x10E-8M; Agonist. The class given is functional, cell-based. The following applies: Homo sapiens, filed as agonist.
Test [11] relates to MCF7. The test can be described thus: Effect on 10e-9 M estradiol stimulation of MCF-7 cell proliferation at 3x10E-7M;weak agonistic. The format is functional, cell-based. The settings on record: Homo sapiens, filed as partial agonist. Put shortly:
as §1

`CC[C@H](c1ccc(O)cc1)[C@@H](C(=O)OCCN1CC1)c1ccc(O)cc1`: in the test on MCF7 [1], the Activity entry is “Agonist”. Moreover, in [2], the Irreversible binding entry is “Partially active”.
Consider `CC[C@H](c1ccc(O)cc1)[C@@H](CSCCCN1CC1)c1ccc(O)cc1`, for which the Activity result with MCF7 [3] was “Agonist”. Further, the Irreversible binding result in test [4] is “Time-dependent effect”.
For `CC[C@H](c1ccc(O)cc1)[C@@H](C(=O)CCCCN1CC1)c1ccc(O)cc1`, the Irreversible binding result in [4] was “Time-dependent effect”. For the same molecule, in the test on MCF7 [5], the Activity entry is “Agonist”.
For `CC[C@H](c1ccc(O)cc1)[C@@H](CCCCN1CCNCC1)c1ccc(O)cc1`, in the test with MCF7 [6], the outcome was inactive.
For the molecule `CC[C@H](c1ccc(O)cc1)[C@@H](CCCCN1CC1)c1ccc(O)cc1`, the Irreversible binding result in [4] is “Time-dependent effect”. In the test on MCF7 [7], the Activity entry was “Partial antagonist”.
As for `CC[C@H](c1ccc(O)cc1)[C@@H](C(=O)OCCCN1CC1)c1ccc(O)cc1`, the Activity entry with MCF7 [1] was “Agonist”. In test [2], the Irreversible binding result is “Partially active”.
For the molecule `CC[C@H](c1ccc(O)cc1)[C@@H](CSCCCN(C)C)c1ccc(O)cc1`, the Activity result with MCF7 [8] is “Agonist”.
For `CC[C@H](c1ccc(O)cc1)[C@@H](CSCCN1CC1)c1ccc(O)cc1`, the Irreversible binding result in test [9] is “inactive”. The Activity entry with MCF7 [10] was “Agonist”.
Turning to `CC[C@H](c1ccc(O)cc1)[C@@H](C(=O)N1CC1)c1ccc(O)cc1`, the Irreversible binding entry in test [9] was “inactive”. Moreover, the Activity result in the test on MCF7 [1] was “Agonist”.
In the case of `CC[C@H](c1ccc(O)cc1)[C@@H](C(=O)CCCCN(C)C)c1ccc(O)cc1`, the Activity result in the test with MCF7 [11] was “Partial agonist”.
